Here are results for 8 compounds from ChEMBL document CHEMBL1152522, “RCAI-37, 56, 59, 60, 92, 101, and 102, cyclitol and carbasugar analogs of KRN7000: their synthesis and bioactivity for mouse lymphocytes to produce Th1-biased cytokines” (2009).

Assay [1] deals with Mus musculus. The assay can be described thus: Immunostimulatory activity in C57BL/6 mouse assessed as increase in serum IFN-gamma production at 10 ug/mL, iv after 36 hrs post-injection by ELISA. The class given is functional, organism-based. The method in brief:
(§1)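 C57BL/6 mice, 8–16 wk old, kept specific pathogen-free. Glycolipid stock (1.0 mg/mL in DMSO) diluted to 10 µg/mL in Dulbecco's PBS just before dosing; 200 µL given iv. Retro-orbital heparinized blood taken at 3, 6, 12, 24, 36, 48 and 60 h for plasma. IFN-γ measured by ELISA; IL-4 and IL-12p70 by cytometric bead array. Mean ± SD of 3 mice; experiment repeated three times.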
A general note: An ELISA detects its analyte on a solid surface through an enzyme-linked reagent.

Assay [2] deals with Mus musculus. The assay is described as follows: Immunostimulatory activity in C57BL/6 mouse assessed as increase in serum IL-12p70 production at 10 ug/mL, iv after 3 hrs post-injection by cytometric bead array method. The class given is functional, organism-based. The method in brief: as §1
Assay [3] deals with Mus musculus. The assay can be described thus: Immunostimulatory activity in C57BL/6 mouse assessed as increase in serum IFN-gamma production at 10 ug/mL, iv after 24 hrs post-injection by ELISA. In kind it is functional, organism-based. In short, it runs like this: as §1
Assay [4] has as its system Mus musculus. The assay can be described thus: Ratio of KRN700 to compound activity for increase in serum IL4 production in C57BL/6 mouse at 10 ug/mL, iv after 3 to 24 hrs post-injection by cytometric bead array method. The class given is functional.
In the next assay the test system is PBMC. The assay is described as follows: Immunostimulatory activity in human PBMC assessed as increase in IFN-gamma production by ELISA. In kind it is functional, cell-based.
Assay [5] concerns Mus musculus. The assay is described as follows: Immunostimulatory activity in C57BL/6 mouse assessed as increase in serum IL-12p70 production at 10 ug/mL, iv after 6 hrs post-injection by cytometric bead array method. In kind it is functional, organism-based. The method in brief: as §1
The test system of assay [6] is Mus musculus. The assay can be described thus: Immunostimulatory activity in C57BL/6 mouse assessed as increase in serum IL4 production at 10 ug/mL, iv after 3 to 24 hrs post-injection by cytometric bead array method. In kind it is functional, organism-based. The method in brief: as §1
Assay [7] relates to Mus musculus. The assay is described as follows: Immunostimulatory activity in C57BL/6 mouse assessed as increase in serum IL-12p70 production at 10 ug/mL, iv after 3 to 24 hrs post-injection by cytometric bead array method. In kind it is functional, organism-based. In short, it runs like this: as §1
The test system of assay [8] is Mus musculus. The assay can be described thus: Immunostimulatory activity in C57BL/6 mouse assessed as increase in serum IFN-gamma production at 10 ug/mL, iv after 10 to 60 hrs post-injection by ELISA. The class given is functional, organism-based. In short, it runs like this:
as §1

Assay [9] concerns Mus musculus. The assay can be described thus: Immunostimulatory activity in C57BL/6 mouse assessed as mild increase in serum IFN-gamma production at 10 ug/mL, iv after 10 to 60 hrs post-injection by ELISA. In kind it is functional, organism-based. The method in brief: as §1

Active and inactive are the calls of the source. The calls are words filed in the database; no cut-off is given here.

For `CCCCCCCCCCCCCCCCCCCCCCCCCC(=O)N[C@@H](CO[C@H]1C[C@H](CO)[C@H](O)[C@H](O)[C@H]1O)[C@H](O)[C@H](O)CCCCCCCCCCCCCC`, the result with Mus musculus [1], in the assay on Mus musculus [2], in the assay on Mus musculus [3], with PBMC and in the assay on Mus musculus [5] was Active. Further, the Ratio with Mus musculus [4] stood at 0.5.

`CCCCCCCCCCCCCCCCCCCCCCCCCC(=O)N[C@@H](CO[C@@H]1[C@H](O)[C@@H](O)[C@@H](O)[C@@H](O)[C@@H]1O)[C@H](O)[C@H](O)CCCCCCCCCCCCCC`: the outcome in the assay on Mus musculus [6], with Mus musculus [7] and in the assay on Mus musculus [8] was inactive.

Regarding `CCCCCCCCCCCCCCCCCCCCCCCCCC(=O)N[C@@H](CO[C@H]1C[C@H](COC)[C@H](O)[C@H](O)[C@H]1O)[C@H](O)[C@H](O)CCCCCCCCCCCCCC`, in the assay on Mus musculus [9], the outcome was Active.

`CCCCCCCCCCCCCCCCCCCCCCCCCC(=O)N[C@@H](CO[C@H]1C[C@H](OC)[C@H](O)[C@H](O)[C@H]1O)[C@H](O)[C@H](O)CCCCCCCCCCCCCC`: the result with Mus musculus [6] and in the assay with Mus musculus [8] was Active.

For the compound `CCCCCCCCCCCCCCCCCCCCCCCCCC(=O)N[C@@H](CO[C@H]1C[C@H](C)[C@H](O)[C@H](O)[C@H]1O)[C@H](O)[C@H](O)CCCCCCCCCCCCCC`, the outcome with Mus musculus [9] was Active.

As to `CCCCCCCCCCCCCCCCCCCCCCCCCC(=O)N[C@@H](CO[C@H]1C[C@H](O)[C@H](O)[C@H](O)[C@H]1O)[C@H](O)[C@H](O)CCCCCCCCCCCCCC`, the result in the assay on Mus musculus [6], in the assay with Mus musculus [8] and in the assay with PBMC was Active.

Regarding `CCCCCCCCCCCCCCCCCCCCCCCCCC(=O)N[C@@H](CO[C@@H]1[C@H](O)[C@@H](O)[C@H](O)[C@@H](O)[C@@H]1O)[C@H](O)[C@H](O)CCCCCCCCCCCCCC`, the outcome in the assay on Mus musculus [6], in the assay on Mus musculus [7] and with Mus musculus [8] was inactive.

In the case of `C[C@H]1O[C@H](O)[C@H](O)[C@@H](O)[C@H]1O`, the result in the assay with Mus musculus [8] was Active.
